Screening results deposited in PubChem BioAssay by several laboratories.
An excerpt weighted towards active compounds, which were near 6.8% of everything screened.
HSF1 activator – increases HSF-1 driven luciferase reporter signal. activation, % at 9 µM. AID 504408. hit rate 1.7% among 300,000. NIH3T3-HGL HSF-1 luciferase reporter, MG132, 8 h; 100% = twice DMSO control signal;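 active means mean replicate activation of at least 50% with a set share of replicates each reaching 50%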;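 further: 0% = median of the neutral control wells and 100% = twice that signal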
HSF1 inh – HSF1 inhibition; hit rate 0.77% among 300,000; NIH3T3-HGL HSE-luciferase, MG132-induced, luminescence 8 h; stronger effect = lower value; activity change, negative = inhibition, % at 7.5 µM (by protocol);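 active means more than half of replicate wells show activity change below -50%, luminescence cut by over half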;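 further: luciferase reports HSF-1 transcriptional activity via heat shock element; 0% = median of DMSO wells and -100% = zero luminescence signal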
HCV core dimer – HCV core protein dimerization inhibition; hit rate 0.33% among 300,000; TR-FRET GST/Flag-core106 dimerization, 1536-well; AID 1899; inhibition, % at 5 µM;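 active means inhibition above the mean of all tested compounds plus 3 SD, set per screening campaign, cut at about 45% in these data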
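Assay system: Tagged HCV core106 pair (GST and Flag) | Buffer or medium: KF-containing HEPES buffer, pH 7.45, DTT, CHAPS, BSA | Also added: Eu donor and XL665 acceptor anti-tag antibodies | Dosing: One concentration, 5 µM, in 0.5% DMSO | Timing: 4 h at 22.5 °C | Technique: TR-FRET 671 and 617 nm emission | Repeats: Singlicate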
AI-2 QS modul – modulates the Vibrio harveyi AI-2 quorum sensing system; Vibrio harveyi JMH597 AI-2 luminescence/OD600 ratio, 9 h; stronger effect = lower value; strain lacks LuxN and CqsS sensors; 0 = neutral-control median; hit rate 0.4% among 300,000; activity change, % at 7.5 µM; AID 2094; in the data active means activity change below about -75%, passing the limit was not always enough;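 further: luminescence divided by OD600 gain over 9 h not by final OD600 alone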
ALR inh – inhibitors of human sulfhydryl oxidase ALR; P55789; purified ALR, DTT oxidation, H2O2 HRP-luminol luminescence; inhibition, % (test concentration not listed); hit rate 3.8% among 290,000;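 active means mean replicate inhibition above about 79%, with every replicate also reaching it, limit read from the data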
Target sequence (P55789 whole entry, looked up): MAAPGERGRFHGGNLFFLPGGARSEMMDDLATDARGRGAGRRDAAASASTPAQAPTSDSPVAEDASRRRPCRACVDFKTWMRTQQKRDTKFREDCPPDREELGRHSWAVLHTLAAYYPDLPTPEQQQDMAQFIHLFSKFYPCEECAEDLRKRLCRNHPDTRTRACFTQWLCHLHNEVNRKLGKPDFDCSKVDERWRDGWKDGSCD
PHOSPHO1 block – blocks human PHOSPHO1 phosphatase activity; inhibition, % at 13.3 µM; recombinant PHOSPHO1, absorbance phosphatase assay; hit rate 1.1% among 290,000; in the data active means inhibition above about 60%
Target sequence (Q8TCT1 whole entry, looked up): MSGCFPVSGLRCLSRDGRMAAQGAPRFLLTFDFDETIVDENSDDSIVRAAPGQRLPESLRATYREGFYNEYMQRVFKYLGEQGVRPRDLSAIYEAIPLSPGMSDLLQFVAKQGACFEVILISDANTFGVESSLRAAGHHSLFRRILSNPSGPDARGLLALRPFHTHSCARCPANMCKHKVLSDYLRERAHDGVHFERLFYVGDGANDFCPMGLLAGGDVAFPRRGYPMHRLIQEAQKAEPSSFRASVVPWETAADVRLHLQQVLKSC
Starred values were filed as active, the others as inactive; ? = inconclusive; / = not tested or not shown; ! = not confirmed by another sample.

SMILES | HSF1 activator | HSF1 inh | HCV core dimer | AI-2 QS modul | ALR inh | PHOSPHO1 block
CCN1c2ccccc2NC2N=C(OC)C(c3ccccc3)C21 (stereo not given) | 17.4 | 12.9 | 1.4 | 32.8 | 98.6* | -20.8
Cc1cc(Cl)ccc1OCC(=O)Nc1nc(-c2cccnc2)cs1 | -70.0 | -59.6* | 3.9 | 13.6 | -5.2 | 12.9
Clc1ccc(-n2nnnc2SCc2c(-c3ccccc3)nc3sccn23)cc1 | 26.5 | 3.6 | 28.1 | 15.5 | -1.0 | 97.5*
S=C(NCCc1cnc[nH]1)NC1CCCC1 | 4.6 | 1.2 | -1.5 | 22.8 | -2.9 | -24.5
CC[C@H]1CC2CN3CCc4c([nH]c5c([C@H]6C[C@H]7[C@H](CC)CN(C)[C@@H](Cc8c6[nH]c6ccccc86)[C@H]7C(=O)OC)c(OC)ccc45)C(C(=O)OC)(C2)C13 | 12.0 | -7.6 | -0.7 | 54.8 | -5.5 | /
CCOC(=O)N1CCN(CC(=O)Nc2ccc(Oc3ccccc3)cc2)CC1 | -13.5 | -6.8 | -11.8 | -47.0 | 10.4 | 1.0
CC12CCC(C/C1=N\N=C1\NC(=O)/C(=C\c3ccc(Cl)cc3)S1)C2(C)C (stereo not given) | -94.4 | -94.2* | 16.9 | 44.7 | 25.4 | -14.5
C[C@H](CO)N1C[C@H](C)[C@@H](CN(C)Cc2ccncc2)Oc2c(NS(=O)(=O)c3cn(C)cn3)cccc2C1=O | / | / | / | / | -0.3 | /
Cc1ccc(-c2nc(CS(=O)CC(=O)NCCCc3ccccc3)c(C)o2)cc1 (stereo not given) | -7.1 | 2.9 | -1.9 | 9.2 | 98.2* | 23.5
COc1ccc(C(=O)C2CCCN(S(=O)(=O)N(C)C)C2)c(C)c1 (stereo not given) | 3.8 | 4.0 | -18.7 | -4.6 | / | 13.8
CCOc1ccc2[nH]c3c(NCCc4ccc(OC)c(OC)c4)ncnc3c2c1 | -0.9 | -6.1 | -1.6 | 3.3 | 4.4 | -40.0
CCc1ccc(NC(=O)C(C)Sc2nc(-c3ccco3)c(C#N)c(=O)[nH]2)cc1 (stereo not given) | -13.6 | 2.5 | 9.7 | 8.9 | 98.1* | 6.3
COc1ccc(CC(NC(C)=O)C(=O)NC2CCN(c3nnnn3-c3ccccc3)CC2)cc1OC (stereo not given) | -22.3 | -6.9 | 2.3 | 11.5 | -3.7 | -12.5
CCC(=O)c1ccc(OCC(=O)OCC(=O)Nc2sccc2C(N)=O)cc1 | 4.3 | -2.2 | 1.5 | 30.2 | 13.3 | -3.4
N#Cc1ccccc1COC(=O)c1cc(=O)c2ccccc2o1 | 62.6* | 24.2 | -8.5 | 13.2 | -15.9 | 14.4
O=[N+]([O-])c1ccc2nc(-c3cccnc3)[nH]c2c1 | 19.8 | 4.6 | -4.4 | 13.0 | -2.4 | 34.8
COc1ccc(C(=O)c2sc3nc(-c4ccccc4)ccc3c2N)cc1OC | -1.8 | -4.0 | 10.8 | 22.8 | -2.9 | 88.3*
CC12CC(c3ccccc3O1)N(C(=O)c1ccco1)C(=S)N2c1ccc(F)cc1 (stereo not given) | -12.6 | 4.1 | 7.8 | 6.8 | / | 71.1*
Cc1ccc(C(=O)NC2CCCc3c2cnn3-c2ccc(F)cc2F)cn1 (stereo not given) | -15.0 | -6.5 | 0.2 | -3.9 | 6.8 | 38.1
CCOC(=O)c1[nH]c2ccccc2c1NC(=S)Nc1ccccc1 | -23.3 | -8.1 | -17.8 | -3.6 | 98.1* | -3.7
Cc1noc(C)c1S(=O)(=O)N(CC(=O)NC1CCCC1)c1ccc(C(C)C)cc1 | 1.7 | 13.3 | -2.6 | 18.7 | -9.8 | 20.7
Cc1ccc2nc(CCc3ccc(N)cc3)[nH]c2c1 | 41.2 | 21.3 | -1.1 | -5.7 | 99.4* | -5.8
CC(C)(C)Cc1nnc(NS(=O)(=O)c2ccc(F)cc2)s1 | -65.1 | -52.9* | 2.5 | 1.5 | 8.7 | 77.6*
Cc1ccc(-c2nc3ccccc3[nH]2)cc1NC(=O)c1sc2cc(Cl)ccc2c1Cl | 5.4 | 8.5 | 18.6 | 16.7 | / | -17.6
O=C(O)CC(c1cccc(O)c1)N1Cc2ccccc2C1=O (stereo not given) | 5.5 | -6.3 | -4.1 | 10.3 | -3.8 | 19.9
SMILES | HSF1 activator | HSF1 inh | HCV core dimer | AI-2 QS modul | ALR inh | PHOSPHO1 block
O=C(Nc1ccccc1Br)C1CCN(C(=O)Cc2ccccc2)CC1 | -8.0 | -8.6 | -1.3 | 5.8 | -2.7 | 3.2
Cc1cc(OCc2cc(C(=O)N3CCC(Oc4cccnc4)CC3)no2)cc(C)c1Cl | -20.6 | -4.5 | 15.2 | 57.0 | -6.3 | 51.4
CCCC(=O)NC(c1ccc(C(C)C)cc1)c1ccc2cccnc2c1O (stereo not given) | -55.2 | ? | 0.4 | 17.1 | -19.0 | /
CCOc1ccc(NC(=O)C2CCCN(c3cnccn3)C2)cc1 (stereo not given) | -4.2 | 22.1 | -12.4 | 7.5 | -12.7 | 24.0
COc1ccc(-c2[nH]c(-c3cccc(OC)c3)nc2SCC(=O)NCc2ccco2)cc1 | / | / | 8.0 | / | 55.2 | 30.2
COc1ccc2c(c1)CCc1c(C(=O)NCC(C)C)noc1-2 | 58.1* | 33.8 | -5.8 | 17.6 | / | 1.8
Cc1cc(C)c2nc(NC(=O)C3CSC4(C)CCC(=O)N34)sc2c1 (stereo not given) | / | / | / | / | 0.8 | /
C=CS(=O)(=O)c1ccc(Oc2ccc(S(=O)(=O)C=C)cc2)cc1 | -92.3 | -92.9* | 17.6 | ? | 24.1 | 5.6
O=C1N/C(=N\S(=O)(=O)Cc2ccccc2)S/C1=C/c1cc([N+](=O)[O-])ccc1O | -4.1 | 1.3 | 7.0 | 18.0 | 96.7* | 11.5
Cn1c(=O)c2c(nc(Sc3ncnn3CC(=O)NC3CCCCC3)n2C)n(C)c1=O | -17.0 | 3.5 | -7.7 | 8.4 | 9.7 | 46.4
CCOC(=O)c1c(N)sc2c(NC(C)=O)cccc12 | -2.8 | -6.2 | 3.5 | 20.9 | 98.4* | 4.9
CSc1ccc(/C=C/C(=O)NC(=O)c2ccccc2O)cc1 | 44.8 | 14.7 | 8.2 | 38.0 | 12.7 | 41.2
Cc1ccc(C(=O)CSC2=C(C#N)C(c3ccco3)C3=C(CCCC3=O)N2)cc1 (stereo not given) | 26.8 | 15.5 | 8.2 | -11.2 | 99.1* | -11.1
Cc1ccc(NC(=S)N2CCN(S(=O)(=O)c3ccc(C)cc3)CC2)cc1 | / | / | / | 23.8 | -1.6 | 37.0
Cc1cc(Cl)ccc1Oc1ccccc1C(=O)CC#N | 7.4 | 1.5 | 9.1 | 35.8 | 7.2 | -16.5
Cc1cccc(C)c1NC(=O)CSc1nnc([C@H](C)NC(=O)OC(C)(C)C)o1 | 2.6 | -2.7 | -7.8 | 22.8 | -1.0 | 14.4
CN(N=Nc1cccc([N+](=O)[O-])c1)c1ccccc1 | 18.6 | 10.7 | 1.6 | -1.8 | 0.7 | 29.9
Cc1noc(C)c1C(=O)Nc1ccccc1N1CCCC1 | / | / | / | / | 93.6* | /
O=c1c2c3c(sc2nc2n1CCCCC2)CCCC3 | 42.5 | 18.0 | 8.5 | -2.4 | 54.3 | 75.6*
CCOC(=O)c1nn(-c2ccccc2C)c2nc(-c3ccc(Cl)cc3)c(C#N)c(=O)n12 | 6.0 | 0.0 | 56.1* | 15.5 | -1.4 | -1.3
CCN(CC)S(=O)(=O)c1cccc(-c2nnc(SCC(N)=O)n2CCc2ccccc2)c1 | -65.5 | -59.6* | -7.4 | -4.4 | 8.3 | -16.7
CCc1noc(C)c1C(=O)Nc1cc(Cl)ccc1N1CCCC1 | 7.8 | 0.0 | -1.6 | 9.2 | 98.6* | /
